Reference: ChEMBL document CHEMBL1124328, “Hypoxia-selective antitumor agents. 1. Relationships between structure, redox properties and hypoxia-selective cytotoxicity for 4-substituted derivatives of nitracrine” (J Med Chem, 1989)

What was measured:
[1] = Equilibrium constant measured by the pulse radiolysis at pH 7; assay type: ADME
Method in brief: (§1)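 Pulse radiolysis on a 1.8 MV linac (ca. 3 Gy in 0.2 μs) of solutions at 21 °C in a 2-cm pathlength cell, buffered at pH 7 with 2 mM sodium phosphate. Dose was set by aerated 10 mM KSCN absorbance at 472 nm. The equilibrium constant K for ArNO₂/ArNO₂•⁻ versus benzylviologen came from radical ratios over various substrate concentrations. E(1) was derived from K relative to E(BV²⁺/BV•⁺).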

[2] = Relative lipophilicity of the compound; assay type: physicochemical; details: octanol/water
[3] = Dissociation constant of the compound; assay type: physicochemical
[4] = Ratio of cytotoxicity determined in air to that of cytotoxicity determined in N2 was measured under aerobic conditions to hypoxic conditions by the clonogenic assay against Chinese hamster ovary (subline AA8) cells; assay type: cell-based, Cricetulus griseus; details: subline AA8 (CHO-AA8)
Method in brief: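 Clonogenic survival of plateau-phase AA8 cells in stirred suspension at 37 °C. Cells and drug were pre-gassed separately for 45 min with 5% CO₂ in air or in N₂, then mixed using a gas-purged syringe. Plating efficiency was sampled over up to 3 h. Drug levels were chosen to give similar killing rates under both gases. Ratio = CT₁₀(air)/CT₁₀(N₂), where CT₁₀ is concentration × time for 10% survival.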

Nucleic Acid = assay: Logarithm of association constant for binding to poly[d(A-T)], determined by ethidium displacement; assay type: nucleic-acid assay
Method in brief: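 Ethidium displacement assay with poly[d(A-T)], giving log association constant. No quenching corrections were applied.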

[5] = Cytotoxicity was measured under aerobic conditions by the clonogenic assay against Chinese hamster ovary (subline AA8) cells; assay type: cell-based, Cricetulus griseus; parameters: unit not given here
Method in brief: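 CHO AA8 cells were grown in alpha MEM with 10% FCS, then taken to unfed plateau phase in spinner flasks (1.0–1.3 × 10⁶ cells/mL). Cells were resuspended in 5% FCS medium, and cells and drug were pre-equilibrated separately for 45 min at 37 °C under flowing 5% CO₂ in air. Exposure was as stirred suspension for up to 3 h, with plating efficiency sampled over time. CT₁₀ is the concentration × time giving 10% survival.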

[6] = Compound''s one-electron reduction potential (E(1)) has been measured by radiolysis at pH 7; method in brief: as §1
[7] = Compound's one-electron reduction potential (E(1)) has been measured by radiolysis at pK1
Method in brief: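 Calculated from E(1) measured at pH 7 using the paper's pH-dependence expression. Side-chain pKa values (pK2, pKr2) were assumed equal for all derivatives, and the acridine radical pKa was assumed 4.3 pH units above pK1.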

[8] = Dissociation constant was determined; assay type: physicochemical

Row | SMILES | K [1] [M⁻¹] | Rm [2] | pKa [3] | selectivity ratio [4] | Log K (Nucleic Acid) | CT10 [5] | E [6] [mV] | E [7] [mV] | pKa [8] | Log Ke (Nucleic Acid)
1 | CN(C)CCCNc1c2ccccc2nc2c(Cl)ccc([N+](=O)[O-])c12 | 7 | -0.25 | 5 | 13.6 | 5.95 M-1 | 0.68 | -325 | -225 |  | 
2 | CN(C)CCCNc1c2ccccc2nc2c(F)ccc([N+](=O)[O-])c12 | 2.4 | -0.46 | 5.41 | 5.3 | 6.15 M-1 | 2 | -354 | -277 |  | 
3 | CC(=O)OCCN(CCOC(C)=O)c1ccc([N+](=O)[O-])c2c(NCCCN(C)C)c3ccccc3nc12 | 11.7 | -0.29 | 6.2 | 11.5 | 6.5 M-1 | 575 | -314 | -280 |  | 
4 | COC(=O)c1ccc([N+](=O)[O-])c2c(NCCCN(C)C)c3ccccc3nc12 | 175 |  |  | 0.32 | 6.06 M-1 | 8 | -244 | -164 | 5.35 | 
5 | COc1ccc([N+](=O)[O-])c2c(NCCCN(C)C)c3ccccc3nc12 | 1.9 | -0.88 | 6.61 | 16 | 6.76 M-1 | 22 | -361 | -346 |  | 
6 | CN(C)CCCNc1c2ccccc2nc2cccc([N+](=O)[O-])c12 [NITRACRINE] | 18 | -0.85 | 6.21 | 9.9 | 6.92 M-1 | 0.47 | -303 | -270 |  | 
7 | CN(C)CCCNc1c2ccccc2nc2c(N(C)C)ccc([N+](=O)[O-])c12 | 5.3 | -0.63 | 6.47 | 16 | 7.11 M-1 | 720 | -334 | -314 |  | 
8 | Cc1ccc([N+](=O)[O-])c2c(NCCCN(C)C)c3ccccc3nc12 | 8.8 | -0.76 | 6.29 | 10 | 7.23 M-1 | 2 | -321 | -292 |  | 
9 | CN(C)CCCNc1c2ccccc2nc2c(N(CCO)CCO)ccc([N+](=O)[O-])c12 |  | -0.74 | 6.53 | 6 |  | 540 |  |  |  | 6.73 M-1
